Source: ChEMBL document CHEMBL1177775, “A novel synthesis of 3-aryl coumarins and evaluation of their antioxidant and lipoxygenase inhibitory activity” (Bioorg Med Chem Lett, 2010)
Active and inactive are the calls of the source. No cut-off for these calls is given here.

What was measured:
[1] = tested on: Radical scavenging activity; test: Antioxidant activity assessed as DPPH radical scavenging activity at 50 uM after 20 mins; format: functional
Summary of the method: (§1)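 Interaction with the stable DPPH free radical in an iron-free system, with compounds at 50 μM. Readings were taken at 20 and 60 min. Each experiment was run at least in triplicate, and the standard deviation of absorbance was under 10% of the mean.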

[2] = tested on: Radical scavenging activity; test: Antioxidant activity assessed as DPPH radical scavenging activity at 50 uM after 60 mins; format: functional; summary of the method: as §1
[3] = Antioxidant activity assessed as inhibition of AAPH-induced lipid peroxidation at 100 uM by UV spectrophotometry; format: functional
Glycine max = test: Inhibition of soybean lipoxygenase at 100 uM

inhibition (Glycine max)	Compound	Activity [1]	Activity [2]	inhibition [3]
inactive	Cc1c(-c2ccc(Br)cc2)c(=O)oc2ccccc12	3%	4%	70%
inactive	COc1ccc(-c2cc3ccccc3oc2=O)cc1OC	4%	7%	47%
inactive	Cc1c(-c2ccc(O)cc2)c(=O)oc2ccccc12	5%	9%	20%
31%	COc1ccc(-c2c(C)c3ccccc3oc2=O)cc1OC	8%	10%	36%

The remaining lines, values behind:

Compound	inhibition (Glycine max)	Activity [1]	Activity [2]	inhibition [3]
CC(Cc1ccc(O)c(O)c1)C(C)Cc1ccc(O)c(O)c1 (stereo not drawn)	40%	84%	83%	
Cc1c(C)c2c(c(C)c1O)CCC(C)(C(=O)O)O2 (stereo not drawn)				63%
Cc1c(-c2ccccc2Br)c(=O)oc2ccccc12	6%	4%	3%	20%
COc1ccc(-c2c(C)c3ccccc3oc2=O)cc1	62%	5%	2%	24%
